PAFAH2 FP inh – PAFAH2 (human) inhibition; Q99487; 0.99% of 340,000 active; recombinant PAFAH2, FP-rhodamine activity probe, fluorescence polarization; inhibition, % at 3.39 µM; AID 492956;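 active = inhibition above the mean over all tested compounds plus 3 SD, cut at about 30% in these data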;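 also: inhibitors block probe labeling of enzyme so polarization drops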
PAFAH1B3 FP inh – PAFAH1B3 (human) inhibition. 0.28% of 340,000 active. recombinant PAFAH1B3, FP-rhodamine probe, fluorescence polarization. inhibition, % at 3.39 µM;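 active = inhibition above the screen-wide average of all tested compounds plus 3 SD, cut at about 25% in these data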
Target sequence (Q15102 whole entry, looked up): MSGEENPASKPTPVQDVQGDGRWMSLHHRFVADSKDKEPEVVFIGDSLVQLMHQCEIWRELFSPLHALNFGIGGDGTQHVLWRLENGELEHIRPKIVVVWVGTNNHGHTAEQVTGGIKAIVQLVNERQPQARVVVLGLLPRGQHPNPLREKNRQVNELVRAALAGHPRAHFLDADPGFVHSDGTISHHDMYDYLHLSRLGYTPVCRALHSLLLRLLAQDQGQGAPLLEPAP
mABHD4 FP – ABHD4 (mouse) inhibition, primary FP screen; Q8VD66; purified mABHD4, FP-Rh probe fluorescence polarization; inhibition, % at 8.92 µM; 0.54% of 370,000 active; AID 720543;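 active = inhibition exceeding the mean over every tested compound plus 3 SD, cut at about 30% in these data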
Target sequence (Q8VD66 whole entry, looked up): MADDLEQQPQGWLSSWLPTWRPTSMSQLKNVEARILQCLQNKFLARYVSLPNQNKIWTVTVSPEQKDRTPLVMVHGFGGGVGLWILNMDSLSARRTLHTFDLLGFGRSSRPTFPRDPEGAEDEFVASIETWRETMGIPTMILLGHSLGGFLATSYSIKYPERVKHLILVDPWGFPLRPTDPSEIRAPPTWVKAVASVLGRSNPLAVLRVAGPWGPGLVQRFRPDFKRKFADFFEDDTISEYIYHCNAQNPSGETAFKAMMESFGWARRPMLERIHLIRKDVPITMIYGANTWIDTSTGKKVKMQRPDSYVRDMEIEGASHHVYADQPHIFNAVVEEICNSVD
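Assay system: wild-type mouse ABHD4 protein; compound: single nominal dose of 8.92 µM, 0.89% DMSO final; schedule: 45 min + 60 min at 25 °C; measured by: FP readout, ex 525 nm / em 598 nm; evaluation: % inhibition of FP-Rh probe binding versus controls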
HTRA1 inhibitor – blocks human HTRA1 serine peptidase | Q92743 | recombinant HTRA1, FP-rhodamine activity-based probe, fluorescence polarization | inhibition, % at 5.96 µM | 0.5% of 340,000 active; in the data active = inhibition above about 36%
PAFAH1B2 FP inh – blocks human PAF acetylhydrolase 1b catalytic subunit 2 | P68402 | recombinant PAFAH1B2, FP-rhodamine activity probe, fluorescence polarization | inhibition, % at 3.39 µM | 1.2% of 340,000 active | AID 492953;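 active = inhibition above the mean of all tested compounds plus 3 SD, cut at about 24% in these data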
pPAFAH FP inh – inhibitors of human plasma PAF acetylhydrolase (pPAFAH). 1.5% of 330,000 active. Q13093. AID 463082. recombinant pPAFAH, FP-rhodamine probe fluorescence polarization. inhibition, % at 3.39 µM;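 active = inhibition above the mean inhibition across the screen plus 3 SD, cut at about 25% in these data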;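 also: inhibitors block binding of the rhodamine activity-based probe so polarization drops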
Of the large screens only hits and unclear results are named; the others gave an inactive call. Sampled rows, rich in hits. Any-hit rate of the full collection: about 2.8%.

CCN(CC)S(=O)(=O)c1cccc(C(=O)OCC(=O)NC(C)c2ccccc2)c1 (stereo not drawn)	PAFAH2 FP inh 44.9, pPAFAH FP inh 26.7
Cc1ccc(C(=O)OCC(=O)NNC(=O)c2ccccc2)c(O)c1	none
NNC(=O)c1nn(-c2ccc(Cl)cc2)cc1O	pPAFAH FP inh 34
CCc1cccc2c(C(C)c3ccccc3O)c[nH]c12 (stereo not drawn)	none (no result: PAFAH2 FP inh, PAFAH1B3 FP inh, HTRA1 inhibitor, PAFAH1B2 FP inh, pPAFAH FP inh)
Cc1ccc(C2CCC3(CCC(=O)N3CCOC(=O)Nc3ccc(Br)cc3)CC2)cc1 (stereo not drawn)	none (no result: PAFAH2 FP inh, PAFAH1B3 FP inh, HTRA1 inhibitor, PAFAH1B2 FP inh, pPAFAH FP inh)
Oc1c(Cl)cc(Cl)cc1/C=N/c1nc(-c2ccc(Cl)cc2)cs1	PAFAH1B2 FP inh 48 (no result: mABHD4 FP)
O=C1c2nccnc2C(=O)N1Cc1ccccc1	none (no result: pPAFAH FP inh)
N/C(=C\C(=O)c1cc(Cl)ccc1O)C(Cl)(Cl)Cl	PAFAH1B3 FP inh 78.9
COC(=O)c1cc(-c2ccc(C)cc2)c(=O)n2c1CCC2	none (no result: PAFAH2 FP inh, PAFAH1B3 FP inh, HTRA1 inhibitor, PAFAH1B2 FP inh, pPAFAH FP inh)
CC(NC(=O)COC(=O)c1ccc([N+](=O)[O-])s1)c1ccccc1 (stereo not drawn)	pPAFAH FP inh 24.9
O=C(Cn1nc(Cc2cccnc2)c2ccccc2c1=O)Nc1ccccc1F	pPAFAH FP inh 25
O=C(CCc1ccccc1)N[C@H]1[C@H](OC(=O)c2cccnc2)CCC[C@@]12C(=O)N(Cc1ccccc1)c1ccccc12	none (no result: PAFAH2 FP inh, PAFAH1B3 FP inh, HTRA1 inhibitor, PAFAH1B2 FP inh, pPAFAH FP inh)
Nc1c(Cl)cc(Cl)cc1C(=O)OCC(=O)N1CCCC1	none
C=CCN1C(=O)[C@H](CC(=O)N2CCC(c3ccccc3)CC2)[C@@]2(C(=O)OCC)CCCC=C12	none (no result: PAFAH2 FP inh, PAFAH1B3 FP inh, HTRA1 inhibitor, PAFAH1B2 FP inh, pPAFAH FP inh)
O=C(O)CN1C(=O)C2C3CC(C2C1=O)C1C(c2ccccc2)c2sc(=O)[nH]c2SC31 (stereo not drawn)	PAFAH1B2 FP inh 72
Cc1ccc(C)c(N2CCN(c3ncccc3[N+](=O)[O-])CC2)c1	pPAFAH FP inh 28
C=CCN(CC=C)C(=O)C1c2ccccc2Oc2ccccc21	none (no result: PAFAH2 FP inh, PAFAH1B3 FP inh, PAFAH1B2 FP inh, pPAFAH FP inh)
Cc1nc2ccccn2c1C(O)(c1ccccc1)c1ccccc1	none (no result: PAFAH2 FP inh, PAFAH1B3 FP inh, HTRA1 inhibitor, PAFAH1B2 FP inh, pPAFAH FP inh)
CCCCn1c(O)c(N=NC(=O)c2ccccc2NS(=O)(=O)c2cccs2)c2ccccc21	none
COc1cc(OC)c(N(C)S(=O)(=O)c2cccc(C(=O)OCC(=O)NCc3ccco3)c2)cc1Cl	PAFAH2 FP inh 32.3, pPAFAH FP inh 33.0
COc1ccc(-c2cc(C3CC3)nc3sc(C#N)c(N)c23)cc1	pPAFAH FP inh 31.2
COCCCNC(=O)c1ccc(Cn2c(=O)c3ccccc3n(Cc3ccc(Br)cc3)c2=O)cc1	none (no result: PAFAH2 FP inh, PAFAH1B3 FP inh, HTRA1 inhibitor, PAFAH1B2 FP inh, pPAFAH FP inh)
O=C(NCc1ccc(Cl)cc1)C1C2C=CC3(CN(Cc4ccccc4)C(=O)C13)O2 (stereo not drawn)	none (no result: PAFAH2 FP inh, PAFAH1B3 FP inh, HTRA1 inhibitor, PAFAH1B2 FP inh, pPAFAH FP inh)
CCc1nnc(NC(=O)C23CC4CC(CC(C4)C2)C3)s1	PAFAH1B2 FP inh 29.5
O=C(CCn1nnc2ccccc21)NNC(=O)C1CCCCC1	pPAFAH FP inh 25
Cc1cccc(NCC(=O)N/N=C\c2ccccn2)c1	none
CCCCNc1cc(C(=O)O)cc(S(N)(=O)=O)c1Oc1ccccc1	none
CCOC(=O)c1c(OCC)[nH]c2c1cc(O)c1ccccc12	pPAFAH FP inh 27
O=C1CN(C(=O)COC(=O)c2ccc([N+](=O)[O-])s2)c2ccccc2N1	PAFAH2 FP inh 32.1, PAFAH1B3 FP inh 45.8 (no result: mABHD4 FP)
N/C(=N\C(=O)OCc1ccccc1)N(Cc1ccccc1)C(C#CC1=CCCCC1)Cc1ccccc1 (stereo not drawn)	none (no result: PAFAH2 FP inh, PAFAH1B3 FP inh, HTRA1 inhibitor, PAFAH1B2 FP inh, pPAFAH FP inh)
C=CCN1C/C(=C/c2ccccc2)N2C(=O)CC(c3ccccc3)N=C12 (stereo not drawn)	none (no result: PAFAH2 FP inh, PAFAH1B3 FP inh, HTRA1 inhibitor, PAFAH1B2 FP inh, pPAFAH FP inh)
CN(CCO)c1ccc2c(c1)Oc1ccccc1CN(Cc1cn(Cc3ccc(F)cc3)nn1)S2(=O)=O	none (no result: PAFAH2 FP inh, PAFAH1B3 FP inh, HTRA1 inhibitor, PAFAH1B2 FP inh, pPAFAH FP inh)
COc1cc(CNc2ccc(N3CCN(C(C)=O)CC3)cc2)ccc1OCc1ccc(F)cc1	pPAFAH FP inh 31.0
NC(=O)CSc1nnc(NC(=O)C23CC4CC(CC(C4)C2)C3)s1	PAFAH1B2 FP inh 27.9 (no result: mABHD4 FP)
CCOC(=O)CC[C@@H]1CC[C@]2(CCCN(C(=O)C3CCCCC3)C2)O1	none (no result: PAFAH2 FP inh, PAFAH1B3 FP inh, HTRA1 inhibitor, PAFAH1B2 FP inh, pPAFAH FP inh)
COc1ccccc1CNc1nc(NCc2ccccc2OC)c2sccc2n1	none (no result: PAFAH2 FP inh, PAFAH1B3 FP inh, HTRA1 inhibitor, PAFAH1B2 FP inh, pPAFAH FP inh)

Bioassay records deposited in PubChem BioAssay by The Scripps Research Institute Molecular Screening Center.
